Data: ChEMBL document CHEMBL4602735, “Discovery of (1H-Pyrazolo[3,4-c]pyridin-5-yl)sulfonamide Analogues as Hepatitis B Virus Capsid Assembly Modulators by Conformation Constraint” (J Med Chem, 2020)
Activity calls are given as the source filed them. The rule behind the calls is not given here.

Experiments:
[1] = tested on: Hepatitis B virus; experiment: Antiviral activity against HBV infected in human HepAD38 cells assessed as reduction in viral DNA levels incubated for 6 days by PCR analysis; type: functional, organism-based; conditions: HePAD38, 144 h
[2] = Cytotoxicity in human HepAD38 cells assessed as induction of cell killing; type: cell-based
[3] = Selectivity index, ratio of CC50 for cytotoxicity in human HepAD38 cells assessed as induction of cell killing to EC50 for antiviral activity against HBV infected in human HepAD38 cells assessed as reduction in viral DNA levels incubated for 6 days by PCR analysis; type: toxicity, cell-based; conditions: read-out: Ratio CC50/EC50
[4] = Intrinsic clearance in mouse liver microsomes; type: ADME, Microsome; conditions: read-out: CLH
[5] = tested on: Hepatitis B virus; experiment: Inhibition of HBsAg secretion in HBV infected human HepG2.2.15 cells at 2 uM for 4 days by ELISA; type: functional, organism-based; conditions: HepG2 2.2.15
Summary of the method: (§1)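 HepAD38 or HepG2.2.15 cells were treated at 2 µM for 4 days, with medium replaced every 2 days. Intracellular and extracellular DNA and RNA were quantified by qPCR or qRT-PCR, and HBeAg and HBsAg by ELISA. Results were compared with DMSO vehicle as mean ± SD, using a two-tailed t-test.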

[6] = tested on: Hepatitis B virus; experiment: Inhibition of HBsAg secretion in HBV infected human HepAD38 cells at 2 uM for 4 days by ELISA; type: functional, organism-based; summary of the method: as §1
[7] = tested on: Hepatitis B virus; experiment: Antiviral activity against HBV infected in human HepAD38 cells assessed as inhibition of intracellular viral RNA accumulation at 2 uM for 4 days by qPCR or qRT-PCR relative to control; type: functional, organism-based; summary of the method: as §1
[8] = tested on: Hepatitis B virus; experiment: Antiviral activity against HBV infected in human HepG2.2.15 cells assessed as inhibition of intracellular viral RNA accumulation at 2 uM for 4 days by qPCR or qRT-PCR relative to control; type: functional, organism-based; conditions: HepG2 2.2.15; summary of the method: as §1
[9] = tested on: Hepatitis B virus; experiment: Antiviral activity against HBV infected in human HepAD38 cells assessed as inhibition of intracellular viral DNA accumulation at 2 uM for 4 days by qPCR or qRT-PCR relative to control; type: functional, organism-based; summary of the method: as §1
[10] = tested on: Hepatitis B virus; experiment: Antiviral activity against HBV infected in human HepG2.2.15 cells assessed as inhibition of intracellular viral DNA accumulation at 2 uM for 4 days by qPCR or qRT-PCR relative to control; type: functional, organism-based; conditions: HepG2 2.2.15; summary of the method: as §1
[11] = tested on: Hepatitis B virus; experiment: Antiviral activity against HBV infected in human HepG2.A64 cells containing reverse transcriptase L180M/T184L/M204V mutant assessed as reduction in viral replication incubated for 6 days by PCR analysis; type: functional, organism-based; conditions: HepG2.A64, 144 h
Summary of the method: (§2)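 Wild-type HBV replication measured in HepAD38 and HepG2.2.15 cells, lamivudine/entecavir-resistant HBV in HepG2.A64 cells (rtL180M+rtT184L+rtM204V) and multidrug-resistant HBV in HepG2.1403F cells (rtL180M+rtM204V+rtS202G+rtN236T). Read-out is reduction of HBV DNA. EC50 is reported as mean ± SD.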

[12] = tested on: Hepatitis B virus; experiment: Antiviral activity against multidrug-resistant HBV infected in human HepG2.1403F cells assessed as reduction in viral replication incubated for 6 days by PCR analysis; type: functional, organism-based; conditions: 144 h; summary of the method: as §2
[13] = tested on: Hepatitis B virus; experiment: Antiviral activity against HBV infected in human HepG2.2.15 cells assessed as reduction in viral DNA levels incubated for 6 days by PCR analysis; type: functional, organism-based; conditions: HepG2 2.2.15, 144 h
[14] = Cytotoxicity in human HepG2 cells assessed as induction of cell killing; type: cell-based
[15] = Solubility in pH 6.8 phosphate buffer at 1 mg at 25 degC by HPLC analysis; type: physicochemical; conditions: BLD = below limit of detection
Summary of the method: (§3)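 Solubility determined in water or 0.067 M phosphate buffer at pH 5.8, 6.8 and 7.4. Values are reported in mg/mL; ND means below the detection limit.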

[16] = tested on: Hepatitis B virus; experiment: Antiviral activity against HBV genotype D in hydrodynamic injection-based C57BL/6 mouse model of HBV infection assessed as inhibition of HBV replication at 50 mg/kg, po dosed once daily for 7 days by real-time PCR analysis; type: functional, organism-based
[17] = tested on: Hepatitis B virus; experiment: Antiviral activity against HBV genotype D in hydrodynamic injection-based C57BL/6 mouse model of HBV infection assessed as inhibition of serum HBV DNA level at 50 mg/kg, po dosed twice daily for 7 days by real-time PCR analysis; type: functional, organism-based
[18] = tested on: Hepatitis B virus; experiment: Antiviral activity against HBV genotype D in hydrodynamic injection-based C57BL/6 mouse model of HBV infection assessed as inhibition of liver HBV DNA level at 50 mg/kg, po dosed twice daily for 7 days by real-time PCR analysis; type: functional, organism-based
[19] = tested on: Hepatitis B virus; experiment: Antiviral activity against HBV genotype D in hydrodynamic injection-based C57BL/6 mouse model of HBV infection assessed as inhibition of serum HBV DNA level at 100 mg/kg, po dosed twice daily for 7 days by real-time PCR analysis; type: functional, organism-based
[20] = tested on: Hepatitis B virus; experiment: Antiviral activity against HBV genotype D in hydrodynamic injection-based C57BL/6 mouse model of HBV infection assessed as inhibition of liver HBV DNA level at 100 mg/kg, po dosed twice daily for 7 days by real-time PCR analysis; type: functional, organism-based
[21] = Half life in C57BL/6 mouse at 20 mg/kg, iv measured from 5 mins to 24 hrs by HPLC analysis; type: ADME, organism-based; conditions: in vivo
Summary of the method: (§4)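 Male C57BL/6 mice, n=3. Dosing 20 mg/kg i.v. or 100 mg/kg p.o. of parent; prodrug p.o. at 100 or 200 mg/kg. The parent compound was measured in blood/plasma and in liver from 5 min onward. Readouts were Cmax, Tmax, t1/2, CL, AUC and oral bioavailability.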

[22] = Clearance in C57BL/6 mouse at 20 mg/kg, iv measured from 5 mins to 24 hrs by HPLC analysis; type: ADME, organism-based; conditions: in vivo; summary of the method: as §4
[23] = AUC in C57BL/6 mouse plasma at 20 mg/kg, iv measured from 5 mins to 24 hrs by HPLC analysis; type: ADME, organism-based; parameters: dose 20 mg/kg, time upper 24 hr, time lower 0.083 hr, route intravenous; summary of the method: as §4
[24] = AUC in C57BL/6 mouse plasma at 100 mg/kg, po measured from 5 mins to 24 hrs by HPLC analysis; type: ADME, organism-based; parameters: time upper 24 hr, dose 100 mg/kg, time lower 0.083 hr, route oral; summary of the method: as §4
[25] = AUC in C57BL/6 mouse liver at 20 mg/kg, iv measured from 5 mins to 24 hrs by HPLC analysis; type: ADME, organism-based; parameters: time lower 0.083 hr, dose 20 mg/kg, time upper 24 hr, route intravenous; conditions: in vivo; summary of the method: as §4
[26] = AUC in C57BL/6 mouse liver at 100 mg/kg, po measured from 5 mins to 24 hrs by HPLC analysis; type: ADME, organism-based; parameters: time 0.083-24 hr, dose 100 mg/kg, route oral; conditions: in vivo; summary of the method: as §4
[27] = Tmax in C57BL/6 mouse blood at 100 mg/kg, po measured from 5 mins to 24 hrs by HPLC analysis; type: ADME, organism-based
Summary of the method: (§5)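 Male C57BL/6 mice, single oral dose of prodrug at 100 or 200 mg/kg; blood and liver levels of the parent compound measured over time; N=3; Tmax taken from the concentration–time profiles.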

[28] = Cmax in C57BL/6 mouse blood at 100 mg/kg, po measured from 5 mins to 24 hrs by HPLC analysis; type: ADME, organism-based; parameters: dose 100 mg/kg, route oral; summary of the method: as §4
[29] = Tmax in C57BL/6 mouse liver at 100 mg/kg, po measured from 5 mins to 24 hrs by HPLC analysis; type: ADME, organism-based; summary of the method: as §5
[30] = Cmax in C57BL/6 mouse liver at 100 mg/kg, po measured from 5 mins to 24 hrs by HPLC analysis; type: ADME, organism-based; parameters: dose 100 mg/kg, route oral; conditions: in vivo; summary of the method: as §4
[31] = Oral bioavailability in C57BL/6 mouse liver at 100 mg/kg measured from 5 mins to 24 hrs by HPLC analysis; type: ADME, organism-based; summary of the method: as §4
[32] = Drug level in C57BL/6 mouse liver at 100 mg/kg, po measured after 5 mins by HPLC analysis; type: ADME, organism-based; conditions: in vivo
[33] = tested on: Hepatitis B virus; experiment: Antiviral activity against HBV infected in human HepG2.2.15 cells; type: functional, organism-based; conditions: HepG2 2.2.15
[34] = tested on: Hepatitis B virus; experiment: Antiviral activity against HBV genotype D in hydrodynamic injection-based C57BL/6 mouse model of HBV infection assessed as inhibition of HBV replication at 100 mg/kg, po dosed once daily for 7 days by real-time PCR analysis; type: functional, organism-based
[35] = Cytotoxicity in human HepG2 cells assessed as induction of cell killing
[36] = Half life in mouse plasma by HPLC analysis; type: ADME, cell-free
Summary of the method: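 Prodrug incubated in plasma at 37 °C, with percent remaining determined by HPLC to derive half-life.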

[37] = Stability in pH 7.4 buffer assessed as compound hydrolysis level after 2 hrs at 37 degC by HPLC analysis; type: physicochemical; conditions: pH 7.4, 2 h
Summary of the method: (§6)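 Prodrug incubated in buffer (0.1 M HCl, pH 5.8, 6.8 or 7.4) at 37 °C; percent of compound remaining determined by HPLC; remaining percentage reported after 3 h, stability meaning no hydrolysis after 2 h.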

[38] = Stability in pH 6.8 buffer assessed as compound remaining level at 37 degC by HPLC analysis; type: physicochemical; summary of the method: as §6
[39] = Stability in 0.1M HCl solution assessed as compound remaining level at 37 degC by HPLC analysis; type: physicochemical; conditions: buffer; summary of the method: as §6
[40] = Solubility in water at 1 mg at 25 degC by HPLC analysis; type: physicochemical; summary of the method: as §3
[41] = Solubility in pH 5.8 phosphate buffer at 1 mg at 25 degC by HPLC analysis; type: physicochemical; summary of the method: as §3

Structure (SMILES): Cc1cc(Nc2nn(C3CC3)c3cnc(S(=O)(=O)N4CCC(O)CC4)cc23)ccc1F
- EC50 [1]: 34 nM
- CC50 [2]: > 100 µM
- selectivity ratio at 144 h [3]: > 2940
- microsomal CLint [4]: 10.3 µL/min/mg
- inhibition [5]: inactive
- inhibition [6]: inactive
- inhibition [7]: Active
- inhibition [8]: Active
- inhibition [9]: Active
- inhibition [10]: Active
- EC50 [11]: 0.25 nM
- EC50 [12]: 0.33 nM
- EC50 [13]: 3.5 nM
- CC50 [14]: > 100 µM
- solubility [15]: Bld
- Activity [16]: inactive
- Activity [17]: inactive
- Activity [18]: inactive
- Activity [19]: inactive
- Activity [20]: inactive
- half-life [21]: 37.8 min
- clearance [22]: 2.33 mL/min
- AUC [23]: 2600 ng·h/mL
- AUC [24]: 1580 ng·h/mL
- AUC [25]: 62 nmol·h/g
- AUC [26]: 142 nmol·h/g
- Tmax [27]: 30 min
- Cmax [28]: 1190 nM
- Tmax [29]: 30 min
- Cmax [30]: 32 nmol/g
- bioavailability [31]: 12%
- Drug uptake [32]: > 10 nmol/g

Structure (SMILES): COC(=O)C1=C(C)NC(c2ncc(F)cc2F)=N[C@H]1c1ccc(F)cc1Cl
- EC50 [33]: 53 nM

Structure (SMILES): CC[C@@H](C)NS(=O)(=O)c1ccc(F)c(C(=O)Nc2ccc(F)c(F)c2)c1
- EC50 [1]: 310 nM
- selectivity ratio at 144 h [3]: 129
- EC50 [11]: 48 nM
- EC50 [12]: 74 nM
- EC50 [13]: 280 nM
- CC50 [14]: 39.9 µM
- Activity [34]: inactive
- CC50 [35]: 39.9 µM

Structure (SMILES): Cc1cc(Nc2nn(C3CC3)c3cnc(S(=O)(=O)N4CCC(OC(=O)CN(C)C)CC4)cc23)ccc1F.O=C(O)C(F)(F)F
- half-life [36]: 47.2 min
- Stability [37]: Stable
- Stability [38]: Unstable
- Stability [39]: Stable
- solubility [40]: 1510 µg/mL
- solubility [41]: 290 µg/mL
- solubility [15]: Bld
